Rows were chosen to be rich in hits. Some 9.5% of all compounds tested hit in one or more screens of this group.
M1 agonist = M1 muscarinic receptor agonists, primary screen, CHO-M1 cells, Fluo-4 calcium, agonist mode; Fluo-4 calcium fluorescence; hits give high values; B-score at 10 µM; 64,000 tested, 3% active; AID 626, 2007;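 active = fluorescence rise, raw or as B-score row- and column-corrected plate score, outside the 99.7% band of its plate's samples, either direction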
HEK293 NFkB inh = inhibitors of PMA/ionomycin-induced NF-kB reporter, primary screen, antigen receptor NF-kB inhibitor project, cell-based, HEK-293 luciferase reporter, luminescence; inhibition, % at 3 µM; 62,000 tested, 0.21% active; HEK-293 NF-kB luciferase reporter;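 active = inhibition above the mean of all tested compounds plus 3 SD, cut at about 40% in these data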;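 also: 0% = stimulated DMSO wells and 100% = 10 µM reference inhibitor 5653914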
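System: NF-kB luciferase reporter HEK-293 cells | Replication: Single test | Control set: DMSO vs reference inhibitor | Evaluation: % inhibition | Schedule: 1 h pretreatment, 16 h stimulation, 37 °C | Probe or stimulus: PMA with ionomycin | Compound dosing: One dose, 3 µM | Detection: Luciferase luminescence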
mHtt clearance = clearance of mutant huntingtin inclusions, primary screen, imaging, HeLa Exon1htt(103Q)mCFP, confocal imaging; 47,000 tested, 0.42% active; AID 853, 2007; aggregate imaging; zero = plate's median compound well; inhibition, % at 1.5 µM;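 active = inhibition of aggregate fluorescence above about 70%, also judged a hit by eye on the cell image, limit read from the data, passing the limit was not always enough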;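 also: cells exposed to compound for three days before fixation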
D1 allo mod = D1 CRE-luciferase signal change, two-sided – cell-based, HEK293 D1, dopamine EC30, D1 allosteric modulator project, primary screen; B-score at 10 µM; 58,000 tested, 5.9% active; dopamine EC30 potentiation; actives deviate in either direction;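 active = luminescence count or its row- and column-corrected plate score outside the 99.7% band of the plate's sample wells, on either side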
Target sequence (P21728 whole entry, looked up): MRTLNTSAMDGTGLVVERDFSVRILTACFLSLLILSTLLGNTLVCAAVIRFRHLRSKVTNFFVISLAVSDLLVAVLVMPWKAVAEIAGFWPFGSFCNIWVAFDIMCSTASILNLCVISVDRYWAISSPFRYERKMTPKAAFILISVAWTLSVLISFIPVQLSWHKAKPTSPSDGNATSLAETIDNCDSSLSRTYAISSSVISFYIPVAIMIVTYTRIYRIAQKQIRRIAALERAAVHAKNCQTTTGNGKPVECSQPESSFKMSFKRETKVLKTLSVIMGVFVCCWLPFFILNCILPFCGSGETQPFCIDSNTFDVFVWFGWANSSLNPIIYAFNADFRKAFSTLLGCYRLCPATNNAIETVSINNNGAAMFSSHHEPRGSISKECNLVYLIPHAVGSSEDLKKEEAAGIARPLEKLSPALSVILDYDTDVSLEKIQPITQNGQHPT
M1 antag = antagonists of rat M1 muscarinic receptor | CHO-M1 cells, Fluo-4 calcium, ACh EC80 antagonist mode; hits give low values | AID 628, 2007 | B-score at 10 µM | 64,000 tested, 3.4% active;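 active = calcium fluorescence response, raw or row-and-column corrected B-score, differing from the plate sample mean either way at a set confidence level, mostly lower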
Jurkat viability = cytotoxicity toward Jurkat T cells, primary screen, cytotoxicity control, cell-based, Jurkat E6.1, 60K MLSMR library; inhibition, % at 4 µM; Jurkat E6.1 viability, ATP luminescence, 48 h; AID 463, 2006; 56,000 tested, 1.2% active;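 active = inhibition above the mean inhibition of all tested compounds plus 3 SD, cut at about 28% in these data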
D1 mod confirm = D1 receptor positive allosteric modulators, retest, confirmation, cell-based, HEK293 D1, CRE-luciferase, duplicate; shares compounds with D1 allo mod; dopamine EC30 potentiation; hits give high values; luminescence at 10 µM; 2,200 tested, 88% active;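 active = luminescence in either of two replicates above the same-plate mean plus 3 SD of the low-dose dopamine control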
D1 no dopamine = D1 receptor agonism without dopamine, confirmation, mechanism study for D1 allosteric modulator project, cell-based, HEK293 D1, CRE-luciferase, secondary assay 1. shares compounds with D1 allo mod. 1,900 tested, 0.8% active. luminescence, no dopamine; hits give high values. luminescence at 10 µM; in the data active = luminescence above about 3900
Isoprot counter = isoproterenol response counter-screen activity for D1 modulators; luminescence at 10 µM; shares compounds with D1 allo mod; 2,200 tested, 63% active; HEK293 D1 CRE-luciferase, isoproterenol EC30 counter-screen; hits give high values;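 active = luminescence in either replicate above plate mean of wells with a partly effective reference agonist dose plus 3 SD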;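 also: isoproterenol raises cAMP through native beta-adrenoceptor Gs so signal bypasses D1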
Active calls of the source: *; . = no result given.

SMILES	M1 agonist	HEK293 NFkB inh	mHtt clearance	D1 allo mod	M1 antag	Jurkat viability	D1 mod confirm	D1 no dopamine	Isoprot counter
CSc1cc(/C=N/O)c(SC)s1	0.267	9.1	51.7	6.89*	-2.07	-13.2	12744*	1664	3352
CCOC(=O)Nc1sc(C(=O)N(CC)CC)c(C)c1C(=O)OCC	1.32	6.6	-18.5	5.08*	0.0596	-10.3	14176*	1880	2900
Cc1cccc(Cn2c(=O)n(Cc3ccco3)c(=O)c3ccccc32)c1	0.753	20.1	-35.1	11.8*	-0.337	-4.5	22552*	1708	4036*
c1ccc(CNc2nc3ccccc3n3cnnc23)nc1	-0.233	-9.8	0.4	9.23*	-0.404	1.6	13992*	.	3376*
CC1CCN(c2nnc(N)s2)CC1	-0.0131	-0.1	-20.1	2.78*	-0.0672	-6.1	4832	944	1516
Cc1ccc2nc3c(cc(C(=O)NCc4cccnc4)c(=N)n3C(C)C)c(=O)n2c1	0.711	6.5	.	-0.373	-0.0136	2.0	.	.	.
CCCCn1c(-c2nonc2N)nc2ccccc21	.	.	21.8	.	.	.	.	.	.
COc1ccc(-c2nc(N3CCOCC3)nc3n[nH]c(N)c23)cc1	-0.292	8.7	.	4.97*	0.71	.	12424*	.	3892*
Cc1[nH]n(-c2ccccc2)c(=O)c1C1(C(F)(F)F)C(=O)N(c2ccc(F)cc2)C2=C1C(=O)CC(C)(C)C2 (stereo unspecified)	.	.	-101.9	.	.	.	.	.	.
CCOC(=O)c1ccc(N2CN=C3SCC(=O)N3C2)cc1	0.0433	15.7	31.2	3.07*	-0.0479	1.8	5848*	1596	2552
O=C(c1ccccc1NS(=O)(=O)c1ccc(Br)s1)N1CCOCC1	0.158	13.4	1.1	0.194	-0.127	-8.7	.	.	.
O=C(NCCc1cn2ccsc2n1)C1CCCCC1	0.0197	4.8	-1.9	-0.321	0.344	4.0	.	.	.
COC(=O)C1CCC(C)(C(=O)Nc2ccccc2)C1(C)C (stereo unspecified)	0.508	3.7	4.9	0.313	-0.999	-7.2	.	.	.
CCc1c(C)c2c(C)nn(-c3ccccc3)c2[nH]c1=O	1.59	7.7	.	3.21*	-0.00458	-2.5	7084*	1748	3384*
Nn1c(SCc2cn3ccsc3n2)nnc1-c1ccncc1	0.548	28.0	.	0.115	0.0677	7.3	.	.	.
COc1ccc(Nc2ncc3c(n2)CC(c2ccc(OC)cc2)CC3=O)cc1 (stereo unspecified)	0.319	-1.8	-353.4	7.52*	-0.18	-5.5	11768*	1536	4256*
CCCCN1C2CCCC1CC(NC(=O)N(C(C)C)C(C)C)C2 (stereo unspecified)	.	.	-58.8	.	.	.	.	.	.
C=CCn1c(COc2ccc(CC)cc2)nnc1SC/C(O)=C(\C#N)c1nc2ccccc2[nH]1	-1.18	6.5	.	-0.203	0.997	.	.	.	.
Clc1ccc(Cn2cccc2C2=NCCO2)cc1	2.91	8.6	35.4	0.931	0.251	-0.4	.	.	.
CCOC(=O)c1cnn2c(C(F)F)cc(C3CC3)nc12	-0.261	7.2	29.4	3.73*	0.00874	-0.5	14020*	1636	3336*
O=C1CS/C(=N\c2ccccn2)N1C1CCCCC1	0.109	15.4	-1.4	1.21	-1.55	-2.0	.	.	.
CCCc1nc2oc3c(NCC4CCCO4)ncnc3c2c2c1COC(C)(C)C2 (stereo unspecified)	.	16.9	.	14.8*	.	4.0	19660*	.	4428*
O=C(O)c1ccccc1C(=O)N1CCN(c2ccccc2)CC1	-0.74	24.5	.	.	0.352	1.7	.	.	.
O=C(NC1CCCCC1)N1CCN(c2ncccn2)CC1	.	.	36.7	.	.	.	.	.	.
OCCNc1ncnc2c1c(-c1ccccc1)c(-c1ccccc1)n2Cc1ccco1	-0.501	.	.	5.8*	0.426	.	8384*	1284	2856
SMILES	M1 agonist	HEK293 NFkB inh	mHtt clearance	D1 allo mod	M1 antag	Jurkat viability	D1 mod confirm	D1 no dopamine	Isoprot counter
C=CCSc1ncccc1C(=O)NCc1ccccc1	-0.00283	11.5	29.5	24.9*	-0.382	-7.1	20632*	1692	5068*
COC(=O)c1ccccc1NC(=O)NCc1ccc2c(c1)OCO2	0.744	19.2	-57.0	1.01	1.15	4.8	.	.	.
CCNc1nc2c(c(=O)n(Cc3ccccc3)c(=O)n2C)n1Cc1ccccc1	0.613	22.1	.	4.4*	0.669	0.5	8220*	1508	3808*
O=c1cc(-c2c(F)c(F)c(F)c(F)c2F)oc2c(F)c(F)c(F)c(F)c12	-0.109	5.9	.	-0.391	-0.159	.	.	.	.
O=c1oc2ccccc2c2c1ncn2-c1ccccc1	-0.791	11.3	-37.6	3.63*	-0.0983	-3.1	9304*	1488	3532*
Cc1ccc2c(c1)-c1cc(C)nn1C(c1ccc3c(c1)OCO3)N2 (stereo unspecified)	-0.00457	-1.5	-25.9	5.33*	-1.74	-0.7	12540*	1584	3656*
COc1cccc(C2N(c3cccc(Cl)c3)C(=O)C3CCCN32)c1 (stereo unspecified)	0.343	2.2	-181.8	-0.1	0.292	3.5	.	.	.
COc1cc(CN(C)CC(=O)c2[nH]c(C)c(C(C)=O)c2C)ccc1OC(F)F	1.49	22.8	.	5.02*	-1.75	22.5	7936*	1244	4104*
O=C(CN1C(=O)C2CC=CCC2C1=O)NC1=NCCS1 (stereo unspecified)	-0.467	-3.6	.	0.692	0.214	0.5	.	.	.
CC(CCc1ccccc1)NC(=O)C1CCN(S(=O)(=O)c2cnc[nH]2)CC1 (stereo unspecified)	-0.146	17.5	.	0.0466	1.66	1.2	.	.	.
Cc1cccc(N(C)C(=O)c2cc3cc4ccc(C)cc4nc3o2)c1	1.06	13.7	.	3.38	0.702	10.3	.	.	.
Cc1cccc(Nc2nc3c(c(=O)n(C)c(=O)n3C)n2Cc2ccccc2)c1	-0.0223	18.0	40.5	21.7*	0.0313	-3.4	12460*	1376	3228*
CCCCCn1c(SCCOCC)nc2c1c(=O)[nH]c(=O)n2C	-0.434	10.1	-53.5	9.56*	0.0166	7.6	20192*	1580	5400*
COc1ccccc1N1CCN(CC(=O)Nc2cc(F)ccc2C)CC1	-1.1	6.3	.	.	-0.48	.	.	.	.
